In BindingDB's records for doi:10.1021/jm991078x (Insituto De Qu?mica M?dica (Csic), 1999) one finds IC50 data, which are given here for two molecules.

As a reminder, the IC50 is the concentration needed to halve the response being measured. A high value points to a need for much substance.

SMILES strings stand for the structures.

The target in test [1] is T1, Gastrin/cholecystokinin type B receptor (Rattus norvegicus, UniProt P30553).
T1 sequence (P30553 whole entry): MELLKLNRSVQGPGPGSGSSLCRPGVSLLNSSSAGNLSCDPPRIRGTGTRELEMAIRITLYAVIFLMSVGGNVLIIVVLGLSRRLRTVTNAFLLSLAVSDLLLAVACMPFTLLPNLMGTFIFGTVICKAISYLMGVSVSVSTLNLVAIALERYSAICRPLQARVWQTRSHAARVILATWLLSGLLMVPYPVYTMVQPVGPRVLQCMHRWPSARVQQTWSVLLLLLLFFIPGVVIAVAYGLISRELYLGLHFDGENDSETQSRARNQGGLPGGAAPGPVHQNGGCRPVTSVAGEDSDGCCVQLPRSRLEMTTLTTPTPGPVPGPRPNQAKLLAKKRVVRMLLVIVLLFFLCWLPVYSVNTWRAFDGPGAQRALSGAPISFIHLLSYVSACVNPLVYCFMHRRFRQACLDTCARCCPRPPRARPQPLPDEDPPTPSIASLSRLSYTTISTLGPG
Briefly: Binding affinity by competitive inhibition of the radioligand [3H]pCCK-8 at Cholecystokinin type B receptor from rat cerebral cortex membrane.

The target of test [2] is T2, Cholecystokinin receptor type A (Rattus norvegicus, UniProt P30551).
T2 sequence (P30551 whole entry): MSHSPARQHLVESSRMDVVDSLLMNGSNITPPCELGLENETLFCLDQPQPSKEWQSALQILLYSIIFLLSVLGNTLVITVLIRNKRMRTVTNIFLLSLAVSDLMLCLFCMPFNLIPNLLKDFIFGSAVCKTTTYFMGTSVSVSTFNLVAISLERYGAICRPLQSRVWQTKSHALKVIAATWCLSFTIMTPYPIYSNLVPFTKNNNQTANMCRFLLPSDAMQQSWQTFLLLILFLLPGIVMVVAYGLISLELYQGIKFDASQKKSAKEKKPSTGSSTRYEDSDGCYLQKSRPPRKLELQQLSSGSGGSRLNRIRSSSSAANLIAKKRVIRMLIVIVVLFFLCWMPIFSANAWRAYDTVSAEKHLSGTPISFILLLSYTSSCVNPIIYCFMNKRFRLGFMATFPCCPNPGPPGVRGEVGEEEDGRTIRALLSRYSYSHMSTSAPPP
The experiment in a line: Binding affinity by competitive inhibition of the radioligand [3H]pCCK-8 at Cholecystokinin type A receptor from rat pancreas. An outline of the steps:
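Rat pancreas homogenized in Pipes HCl pH 6.5 with 30 mM MgCl2, centrifuged twice at 50000g, 4 °C. Membranes (0.2 mg protein/tube) incubated with 0.5 nM [3H]pCCK-8 plus bacitracin and soybean trypsin inhibitor (0.2 mg/mL each) for 120 min at 25 °C. […]. Seven concentrations in triplicate, at least three experiments.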

For the molecule `O=C(N[C@H]1CCCN2C(=O)N(Cc3ccccc3)C(=O)C[C@H]12)c1cc2ccccc2[nH]1`, the IC50 was more than 10 µM in test [1] and more than 1 µM in test [2].
As for `O=C(Cc1c[nH]c2ccccc12)N[C@H]1CCCN2C(=O)N(Cc3ccccc3)C(=O)C[C@@H]12` [N-((4aS,5S)-2-Benzyl-1,3-dioxo-octahydro-pyrido[1,2-c]pyrimidin-5-yl)-2-(1H-indol-3-yl)-acetamide; compound with 1H-indole-3-carboxylic acid ((4aR,5R)-2-benzyl-1,3-dioxo-octahydro-pyrido[1,2-c]pyrimidin-5-yl)-amide], the half-maximal inhibitory concentration (IC50) in test [1] was more than 10 µM; in test [2], more than 1 µM.
